What was measured:
[1] = target: T1, Poly [ADP-ribose] polymerase 1 (Homo sapiens, UniProt P09874)
A2780 [2] = assay: Potentiation of growth inhibition of A2780 by compound alone in experiment 1; format: functional, cell-based; settings: Homo sapiens
Method in brief: (§1)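 A2780 cells were grown in HEPES-RPMI 1640 + 10% FCS and seeded at 2.0–2.5 × 10^3 per well. After overnight attachment (16–24 h) they were exposed for 72 h to graded temozolomide or topotecan ± 10 μM PARP inhibitor (1% DMSO). Sulforhodamine B read at 570 nm, 5 replicate wells, % of matched control. IC50 by nonlinear regression; potentiation is IC50 alone over IC50 with inhibitor.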

A2780 [3] = assay: Potentiation factor at 50% growth inhibition (IC50 of compound to that of compound along with PARP inhibitor) in experiment 1; format: functional, Homo sapiens
Method in brief: as §1

A2780 [4] = assay: Potentiation factor at 50% growth inhibition (IC50 of compound to that of compound along with PARP inhibitor) in experiment 2; format: functional, Homo sapiens
Method in brief: as §1

A2780 [5] = assay: Potentiation of growth inhibition of A2780 cells by compound alone in experiment 2; format: functional, cell-based; settings: Homo sapiens
Method in brief: as §1

A2780 [6] = assay: Potentiation of growth inhibition of A2780 cells along with 10 uM NU1085 in experiment 1; format: functional, cell-based; settings: Homo sapiens
Method in brief: as §1

A2780 [7] = assay: Potentiation of growth inhibition of A2780 cells along with 10 uM NU1085 in experiment 2; format: functional, cell-based; settings: Homo sapiens
Method in brief: as §1

A2780 [8] = assay: Potentiation of growth inhibition of A2780 cells by compound alone in experiment 1; format: functional, cell-based; settings: Homo sapiens
Method in brief: as §1

[9] = target: T1, Poly [ADP-ribose] polymerase 1; assay: In vitro inhibition against human full length PARP protein
Method in brief: (§2)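 Baculovirus-expressed, purified human full-length PARP (20 nM) with DNase I-activated calf thymus DNA (10 μg/mL) and NAD+ (500 μM, with [32P]NAD+). Run in 50 mM Tris pH 8.0, 10 mM MgCl2, 1 mM TCEP, 2% DMSO, 25 °C, 5 min (linear to 8 min). Stopped with ice-cold TCA and filtered. Acid-insoluble [32P]ADP-ribose read by phosphorimager. Ki from competitive-inhibition fit; tight-binding equation where needed.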

[10] = target: T1, Poly [ADP-ribose] polymerase 1; assay: In vitro inhibition against human full length PARP protein; IA means inactive
Method in brief: as §2

T1 sequence (P09874 whole entry): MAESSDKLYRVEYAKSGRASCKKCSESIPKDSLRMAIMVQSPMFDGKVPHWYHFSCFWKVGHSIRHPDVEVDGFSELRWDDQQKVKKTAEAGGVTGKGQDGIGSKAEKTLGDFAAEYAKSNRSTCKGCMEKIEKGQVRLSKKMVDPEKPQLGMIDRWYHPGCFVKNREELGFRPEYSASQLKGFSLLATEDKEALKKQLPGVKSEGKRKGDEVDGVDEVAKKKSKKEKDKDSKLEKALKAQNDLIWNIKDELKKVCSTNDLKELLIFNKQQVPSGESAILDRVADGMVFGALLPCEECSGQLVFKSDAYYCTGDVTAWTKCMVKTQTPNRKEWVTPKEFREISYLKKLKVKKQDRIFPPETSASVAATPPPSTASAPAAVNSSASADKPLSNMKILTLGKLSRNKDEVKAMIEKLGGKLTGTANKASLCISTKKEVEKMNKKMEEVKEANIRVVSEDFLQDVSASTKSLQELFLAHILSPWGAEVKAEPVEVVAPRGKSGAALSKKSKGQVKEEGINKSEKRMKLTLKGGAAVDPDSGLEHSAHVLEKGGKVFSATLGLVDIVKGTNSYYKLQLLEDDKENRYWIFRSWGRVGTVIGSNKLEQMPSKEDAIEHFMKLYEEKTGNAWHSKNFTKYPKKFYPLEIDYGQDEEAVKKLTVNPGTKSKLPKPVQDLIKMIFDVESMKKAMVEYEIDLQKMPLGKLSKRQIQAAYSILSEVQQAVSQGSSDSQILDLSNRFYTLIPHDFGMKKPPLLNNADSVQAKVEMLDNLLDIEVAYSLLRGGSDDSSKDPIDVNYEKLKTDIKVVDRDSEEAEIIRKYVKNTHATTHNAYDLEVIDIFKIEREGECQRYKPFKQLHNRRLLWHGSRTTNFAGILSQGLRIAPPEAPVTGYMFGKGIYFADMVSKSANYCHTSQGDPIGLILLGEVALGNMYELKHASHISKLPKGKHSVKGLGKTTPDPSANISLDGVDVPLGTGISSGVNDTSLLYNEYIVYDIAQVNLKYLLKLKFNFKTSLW

Ki [1] [µM] | SMILES | other results
0.0068 | COc1ccc(-c2nc3c(C(N)=O)cccc3[nH]2)cc1 | 
0.19 | NC(=O)c1cccc2[nH]c(-c3ccccc3C(F)(F)F)nc12 | 
0.011 | NC(=O)c1cccc2nc(-c3ccc(N)cc3)[nH]c12 | 
0.013 | COc1cc(-c2nc3c(C(N)=O)cccc3[nH]2)ccc1O | 
0.085 | CC(C)[Si](OCc1ccc(-c2nc3c(C(N)=O)cccc3[nH]2)cc1)(C(C)C)C(C)C | 
0.0068 | NC(=O)c1cccc2[nH]c(-c3cccc(CO)c3)nc12 | 
0.126 | COc1ccccc1-c1nc2c(C(N)=O)cccc2[nH]1 | 
0.0094 | C=CCOc1cc(-c2nc3c(C(N)=O)cccc3[nH]2)ccc1OC | 
0.099 | Cc1nc2c(C(N)=O)cccc2[nH]1 | 
0.0054 | COc1ccc(-c2nc3c(C(N)=O)cccc3[nH]2)cc1OC | 
0.008 | NC(=O)c1cccc2[nH]c(-c3cccc(C(F)(F)F)c3)nc12 | 
0.136 | COc1cc(-c2nc3c(C(N)=O)cccc3[nH]2)cc(OC)c1OC | 
0.009 | NC(=O)c1cccc2[nH]c(-c3ccccc3F)nc12 | 
0.032 | COc1ccc(-c2nc3c(C(N)=O)cccc3n2C)cc1 | 
0.0084 | NC(=O)c1cccc2[nH]c(-c3cccc(Cl)c3)nc12 | 
0.0058 | CN(C)c1ccc(-c2nc3c(C(N)=O)cccc3[nH]2)cc1 | 
0.0106 | NC(=O)c1cccc2[nH]c(-c3ccccc3CO)nc12 | 

More lines, now with the values behind:

SMILES | Ki [1] [µM] | other results
NC(=O)c1cccc2nc(-c3ccc(Cl)cc3)[nH]c12 | 0.003 | 
Cn1nnc2c(C(N)=O)ncn2c1=O [TEMOZOLOMIDE] |  | IC50 (A2780 [2]): 525 µM; PF50 (A2780 [3]): 2.8; PF50 (A2780 [4]): 2; IC50 (A2780 [5]): 368 µM; IC50 (A2780 [6]): 188 µM; IC50 (A2780 [7]): 183 µM
NC(=O)c1cccc2[nH]cnc12 | 0.095 | 
NC(=O)c1cccc2[nH]c(-c3ccccc3Cl)nc12 | 0.0094 | 
CC[C@@]1(O)C(=O)OCc2c1cc1n(c2=O)Cc2cc3c(CN(C)C)c(O)ccc3nc2-1 [TOPOTECAN] |  | PF50 (A2780 [3]): 2.9; PF50 (A2780 [4]): 2.5; IC50 (A2780 [8]): 22.6 µM; IC50 (A2780 [5]): 22 µM; IC50 (A2780 [6]): 7.8 µM; IC50 (A2780 [7]): 8.7 µM
NC(=O)c1cccc2[nH]c(-c3ccc(C(=O)O)cc3)nc12 | 0.29 | 
NC(=O)c1cccc2[nH]c(-c3ccc([N+](=O)[O-])cc3)nc12 |  | Ki [9]: 0.008 µM
NC(=O)c1cccc2nc(-c3ccc(O)cc3)[nH]c12 | 0.006 | 
N#Cc1ccc(-c2nc3c(C(N)=O)cccc3[nH]2)cc1 | 0.004 | 
COc1ccc(-c2nc3c(C(N)=O)cccc3[nH]2)cc1O | 0.002 | 
CCOC(=O)c1ccc(-c2nc3c(C(N)=O)cccc3[nH]2)cc1 | 0.0081 | 
NC(=O)c1cccc2[nH]c(-c3ccc4c(c3)OCO4)nc12 | 0.0059 | 
CNC(=O)c1cccc2[nH]c(-c3ccc(O)cc3)nc12 |  | Ki [10]: Not Active
NC(=O)c1cccc2[nH]c(C(F)(F)F)nc12 | 0.35 | 
CNC(=O)c1cccc2[nH]c(-c3ccc(OC)cc3)nc12 |  | Ki [10]: Not Active
O=C(O)c1cccc2[nH]c(-c3ccc(O)cc3)nc12 | 10 | 
COc1ccc(-c2nc3c(C(N)=O)cccc3n2C(=O)OCc2ccccc2)cc1 | 0.53 | 
NC(=O)c1cccc2[nH]c(-c3ccc(C(F)(F)F)cc3)nc12 | 0.0012 | 
NC(=O)c1cccc2[nH]c(-c3cccc(O)c3)nc12 | 0.0063 | 
NC(=O)c1cccc2[nH]c(-c3ccc(CO)cc3)nc12 | 0.0016 | 
